In brackets after ≈: the same amount, converted by molar mass.

The subject of the assay is Staphylococcus aureus. Kind of assay: Antibacterial activity against methicillin resistant Staphylococcus aureus FPR3757 assessed as inhibition of bacterial growth incubated for 24 hrs by CLSI based method. It counts as functional. As to conditions: read-out: MIC100. In short, it runs like this: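 It was mixed 1:1 with twofold serial compound dilutions and incubated stationary at 37 °C for 24 h. MIC was the lowest concentration giving complete inhibition of observable growth, with an oxacillin control.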
`COc1ccc2c(Nc3ccc(Cl)c(Cl)c3)cc(C(F)(F)F)nc2c1`: the MIC is 2 µg/mL (≈ 5.17 µM).
For `FC(F)(F)c1ccc2c(Oc3ccc(Cl)c(Cl)c3)cc(C(F)(F)F)nc2c1` the value was over 32 µg/mL.
Under `FC(F)(F)c1ccc2c(Nc3ccncc3)cc(C(F)(F)F)nc2c1` stands over 32 µg/mL; under `FC(F)(F)Oc1cccc(Nc2cc(C(F)(F)F)nc3c(C(F)(F)F)cccc23)c1`, 1 µg/mL (≈ 2.27 µM).
For `FC(F)(F)c1ccc2c(Nc3ccc4c(c3)OCO4)cc(C(F)(F)F)nc2c1` the value was over 4 µg/mL; for `CN1Cc2cc(Nc3cc(C(F)(F)F)nc4cc(C(F)(F)F)ccc34)ccc2C1=O`, over 32 µg/mL.
For the molecule `Fc1ccc2nc(C(F)(F)F)cc(Nc3ccc(C(F)(F)F)cn3)c2c1F`, the MIC turned out to be 16 µg/mL (≈ 40.7 µM).
For `COc1ccc2c(O)cc(C(F)(F)F)nc2c1` the value was 640 µg/mL (≈ 2630 µM); for `Fc1ccc(Nc2nc(C(F)(F)F)nc3nc(C(F)(F)F)ccc23)cc1F`, 32 µg/mL (≈ 81.2 µM).
On to `COc1ccc2c(Nc3cccc(OC(F)(F)F)c3)cc(C(F)(F)F)nc2c1`, for which the MIC was over 32 µg/mL.
Take `CN(C)c1ccc(Nc2cc(C(F)(F)F)cc3[nH]c(C(F)(F)F)cc(=O)c23)nc1`: the MIC stood at 2 µg/mL (≈ 4.8 µM).
For `FC(F)(F)c1ccc2c(Nc3cc(Cl)ccn3)cc(C(F)(F)F)nc2c1` the value was 2 µg/mL (≈ 5.11 µM); for `FC(F)(F)c1ccc(Nc2cc(N3CCOCC3)c3ccc(C(F)(F)F)cc3n2)nc1`, 8 µg/mL (≈ 18.1 µM); for `FC(F)(F)c1ccc(Nc2cc(N3CCNCC3)nc3cc(C(F)(F)F)ccc23)nc1`, 0.5 µg/mL (≈ 1.13 µM).
For `FC(F)(F)c1ccc2c(N3CCc4cccnc43)cc(C(F)(F)F)nc2c1` the value was over 32 µg/mL; for `FC(F)(F)c1ccc2c(Nc3cccc(Br)c3)cc(C(F)(F)F)nc2c1`, 0.25 µg/mL (≈ 0.574 µM); for `FC(F)(F)c1ccc2c(Nc3cccc4[nH]ncc34)cc(C(F)(F)F)nc2c1`, over 32 µg/mL.
Regarding `CCc1ccc2c(O)cc(C(F)(F)F)nc2c1`, the MIC came to 640 µg/mL (≈ 2650 µM).
For `Fc1cccc(Nc2cc(C(F)(F)F)nc3cc(C(F)(F)F)ccc23)c1` the value was 4 µg/mL (≈ 10.7 µM).
Under `FC(F)(F)c1ccc2c(Nc3ccc(Cl)c(Cl)c3)nc(C(F)(F)F)nc2c1` stands 0.5 µg/mL (≈ 1.17 µM); under `O=c1cc(C(F)(F)F)[nH]c2cc(C(F)(F)F)ccc12`, 5 µg/mL (≈ 17.8 µM); under `FC(F)(F)Oc1cccc2c(Nc3ccc(Cl)c(Cl)c3)cc(C(F)(F)F)nc12`, 0.5 µg/mL (≈ 1.13 µM).
For `CN(C)S(=O)(=O)c1ccc2c(Nc3cccc(OC(F)(F)F)c3)cc(C(F)(F)F)nc2c1` the value was 8 µg/mL (≈ 16.7 µM).
Regarding `FC(F)(F)c1ccc(Nc2nc(C(F)(F)F)nc3nc(C(F)(F)F)ccc23)nc1`, the MIC was over 32 µg/mL.
Under `CC(C)c1ccccc1Nc1cc(C(F)(F)F)nc2cc(C(F)(F)F)ccc12` stands 320 µg/mL (≈ 803 µM); under `FC(F)(F)Oc1cccc(Oc2cc(C(F)(F)F)nc3cc(C(F)(F)F)ccc23)c1`, over 32 µg/mL.
Turning to `Fc1ccc(Nc2cc(C(F)(F)F)nc3cc(C(F)(F)F)ccc23)cc1F`, the MIC amounted to 0.125 µg/mL (≈ 0.319 µM).
Take `FC(F)(F)c1ccc2c(N3CCOCC3)cc(C(F)(F)F)nc2c1`: the MIC was over 32 µg/mL.
Under `O=c1cc(C(F)(F)F)[nH]c2cc(C(F)(F)F)cc(N3CCOCC3)c12` stands over 32 µg/mL.
Under `FC(F)(F)c1ccc2c(Nc3ccccc3)cc(C(F)(F)F)nc2c1` stands 128 µg/mL (≈ 359 µM); under `Fc1cc(F)c2nc(C(F)(F)F)cc(Nc3ccc(C(F)(F)F)cn3)c2c1F`, over 32 µg/mL.
Under `Cn1cc(Nc2cc(C(F)(F)F)nc3cc(C(F)(F)F)ccc23)ccc1=O` stands over 32 µg/mL; under `Fc1ccc2c(Nc3ccc(Cl)c(Cl)c3)cc(C(F)(F)F)nc2c1`, 0.5 µg/mL (≈ 1.33 µM); under `FC(F)c1cc(Nc2cccc(OC(F)(F)F)c2)c2ccc(C(F)(F)F)cc2n1`, 0.5 µg/mL (≈ 1.18 µM).
As to `FC(F)(F)c1ccc2c(NC[C@@H]3CCCN3)cc(C(F)(F)F)nc2c1`, the MIC was over 32 µg/mL.
For `FC(F)(F)c1ccc(Nc2nc(C(F)(F)F)nc3cc(C(F)(F)F)ccc23)nc1` the value was 2 µg/mL (≈ 4.69 µM); for `FC(F)(F)Oc1cccc(Nc2nc(C(F)(F)F)nc3cc(C(F)(F)F)ccc23)c1`, 1 µg/mL (≈ 2.27 µM); for `FC(F)(F)c1ccc2c(Nc3ccccc3Cl)cc(C(F)(F)F)nc2c1`, over 16 µg/mL.
On to `FC(F)(F)c1ccc2c(Nc3cccc(I)c3)cc(C(F)(F)F)nc2c1`, for which the MIC was found to be 0.25 µg/mL (≈ 0.518 µM).
For `FC(F)c1cc(Nc2ccc(Cl)c(Cl)c2)c2ccc(C(F)(F)F)cc2n1` the value was 1 µg/mL (≈ 2.46 µM); for `COc1ccc2c(Nc3ccc(F)c(F)c3)cc(C(F)(F)F)nc2c1`, over 32 µg/mL.
For `Fc1ccc(Nc2cnnc3cc(C(F)(F)F)ccc23)cc1F` the value was over 32 µg/mL.
Under `FC(F)(F)c1ccc(Nc2cnnc3cc(C(F)(F)F)ccc23)nc1` stands over 32 µg/mL.
Consider `CSc1ccc2c(O)cc(C(F)(F)F)nc2c1`, for which the MIC was 640 µg/mL (≈ 2470 µM).
Under `FC(F)(F)c1ccc2c(Nc3ncccn3)cc(C(F)(F)F)nc2c1` stands over 32 µg/mL.
With `O=c1cc(C(F)(F)F)[nH]c2cc(C(F)(F)F)cc(Nc3ccc(C(F)(F)F)nn3)c12`, the MIC stood at 1 µg/mL (≈ 2.26 µM).
For `OCc1cccc(Nc2cc(C(F)(F)F)nc3cc(C(F)(F)F)ccc23)c1` the value was over 16 µg/mL.
For `COC(=O)c1cc(Nc2cc(C(F)(F)F)nc3cc(C(F)(F)F)ccc23)ccn1` the value was over 32 µg/mL.
Under `O=C(Nc1cc(C(F)(F)F)nc2cc(C(F)(F)F)ccc12)c1ccc(C(F)(F)F)cn1` stands over 32 µg/mL; under `CN(c1ccc(C(F)(F)F)cc1)c1cc(C(F)(F)F)nc2cc(C(F)(F)F)ccc12`, over 32 µg/mL; under `O[C@H]1C[C@H]2CC[C@@H](C1)N2c1cc(C(F)(F)F)nc2cc(C(F)(F)F)ccc12`, over 32 µg/mL.
Take `O=c1cc(C(F)(F)F)[nH]c2cc(C(F)(F)F)cc(Nc3cccc4[nH]ncc34)c12`: the MIC worked out at 2 µg/mL (≈ 4.85 µM).
On to `FC(F)(F)Oc1ccc2c(Nc3ccc(C(F)(F)F)cn3)cc(C(F)(F)F)nc2c1`, for which the MIC worked out at 1 µg/mL (≈ 2.27 µM).
Under `FC(F)(F)c1ccc2c(Oc3cccc(Cl)c3)cc(C(F)(F)F)nc2c1` stands over 32 µg/mL.
Under `N#Cc1cccc(Nc2cc(C(F)(F)F)nc3cc(C(F)(F)F)ccc23)c1` stands over 32 µg/mL; under `CN(C)S(=O)(=O)c1ccc2c(Nc3ccc(C(F)(F)F)cn3)cc(C(F)(F)F)nc2c1`, 8 µg/mL (≈ 17.2 µM); under `CN(C)S(=O)(=O)c1ccc2c(Nc3ccc(F)c(F)c3)cc(C(F)(F)F)nc2c1`, over 32 µg/mL.
Consider `Cc1onc(-c2ccccc2)c1C(=O)N[C@@H]1C(=O)N2[C@@H]1SC(C)(C)[C@@H]2C(=O)O` [OXACILLIN], for which the MIC turned out to be 64 µg/mL (≈ 159 µM).
For `CN(C)S(=O)(=O)c1ccc(Nc2cc(C(F)(F)F)cc3[nH]c(C(F)(F)F)cc(=O)c23)nc1` the value was 2 µg/mL (≈ 4.16 µM); for `O=c1cc(Nc2cc(C(F)(F)F)nc3cc(C(F)(F)F)ccc23)cc[nH]1`, over 32 µg/mL.
With `OC1CCCN(c2cc(C(F)(F)F)nc3cc(C(F)(F)F)ccc23)C1` (stereo not given), the MIC was over 32 µg/mL.
Take `FC(F)(F)Oc1cccc(Nc2cc(C(F)(F)F)nc3cc(OC(F)(F)F)ccc23)c1`: the MIC worked out at 1 µg/mL (≈ 2.19 µM).
For `FC(F)(F)c1ccc2c(Nc3ccc(C(F)(F)F)nc3)cc(C(F)(F)F)nc2c1` the value was over 32 µg/mL.
Under `CC(=O)c1cccc(Nc2cc(C(F)(F)F)nc3cc(C(F)(F)F)ccc23)c1` stands over 128 µg/mL; under `FC(F)(F)c1ccc2c(Nc3cccc(Cl)c3)cc(C(F)(F)F)nc2c1`, 0.25 µg/mL (≈ 0.64 µM); under `FC(F)(F)c1cccc(Nc2cc(C(F)(F)F)nc3cc(C(F)(F)F)ccc23)c1`, 0.25 µg/mL (≈ 0.589 µM).
`COc1ccc2c(Nc3ccc(C(F)(F)F)cn3)cc(C(F)(F)F)nc2c1`: the MIC came out at 32 µg/mL (≈ 82.6 µM).
With `FC(F)(F)c1ccc2c(Nc3cccc(N4CCOCC4)c3)cc(C(F)(F)F)nc2c1`, the MIC is over 16 µg/mL.
For `Fc1cccc(Oc2cc(C(F)(F)F)nc3cc(C(F)(F)F)ccc23)c1` the value was over 32 µg/mL.
Under `FC(F)(F)c1ccc2c(Nc3ccc(Cl)cc3)cc(C(F)(F)F)nc2c1` stands 0.12 µg/mL (≈ 0.307 µM); under `FC(F)(F)Oc1ccc2c(Nc3ccc(Cl)c(Cl)c3)cc(C(F)(F)F)nc2c1`, 0.5 µg/mL (≈ 1.13 µM); under `Oc1cc(C(F)(F)F)nc2c(C(F)(F)F)cccc12`, 2 µg/mL (≈ 7.11 µM).
For `Fc1ccc2c(Nc3cccc(OC(F)(F)F)c3)cc(C(F)(F)F)nc2c1` the value was 2 µg/mL (≈ 5.12 µM); for `FC(F)(F)Oc1cccc2c(Nc3ccc(C(F)(F)F)cn3)cc(C(F)(F)F)nc12`, 1 µg/mL (≈ 2.27 µM).
`Oc1cc(C(F)(F)F)nc2ccccc12`: the MIC is 320 µg/mL (≈ 1500 µM).
For `Oc1cc(C(F)(F)F)nc2cc(OC(F)(F)F)ccc12` the value was 4 µg/mL (≈ 13.5 µM).
Under `FC(F)(F)c1ccc2c(Nc3nccs3)cc(C(F)(F)F)nc2c1` stands 1 µg/mL (≈ 2.75 µM).
For `Oc1cc(C(F)(F)F)nc2cc(Cl)ccc12`, the MIC came out at 20 µg/mL (≈ 80.8 µM).
For `FC(F)(F)c1ccc(Nc2cc(C(F)(F)F)nc3c(C(F)(F)F)cccc23)nc1`, the MIC is 0.5 µg/mL (≈ 1.18 µM).
For `FC(F)(F)Oc1cccc(Nc2cc(C(F)(F)F)nc3cc(C(F)(F)F)ccc23)c1` the value was 8 µg/mL (≈ 18.2 µM); for `COc1ccc(Nc2cc(C(F)(F)F)nc3cc(C(F)(F)F)ccc23)cn1`, over 128 µg/mL.
In the case of `COc1cccc(Nc2cc(C(F)(F)F)nc3cc(C(F)(F)F)ccc23)c1`, the MIC is over 64 µg/mL.
Under `O=C1Cc2cc(Nc3cc(C(F)(F)F)nc4cc(C(F)(F)F)ccc34)ccc2N1` stands over 32 µg/mL; under `FC(F)(F)Oc1cccc(Nc2cc(C(F)(F)F)nc3c(OC(F)(F)F)cccc23)c1`, 1 µg/mL (≈ 2.19 µM).
Under `FC(F)(F)c1cc(Nc2ccc(Cl)c(Cl)c2)c2cccc(C(F)(F)F)c2n1` stands 0.5 µg/mL (≈ 1.18 µM); under `FC(F)(F)c1ccc2c(Nc3ccc(N4CCOCC4)cc3)cc(C(F)(F)F)nc2c1`, over 16 µg/mL; under `FC(F)(F)c1ccc2c(NC3CCCCC3)cc(C(F)(F)F)nc2c1`, over 16 µg/mL.
For `CSc1cccc(Nc2cc(C(F)(F)F)nc3cc(C(F)(F)F)ccc23)c1` the value was 0.25 µg/mL (≈ 0.621 µM); for `FC(F)(F)c1ccc(Nc2cc(N3CCOCC3)nc3cc(C(F)(F)F)ccc23)nc1`, over 32 µg/mL.
In the case of `FC(F)(F)c1ccc(Nc2cc(N3CCNCC3)c3ccc(C(F)(F)F)cc3n2)nc1`, the MIC turned out to be 4 µg/mL (≈ 9.06 µM).

For the origin of these results see ChEMBL document CHEMBL5150021, “Identification of 5-(Aryl/Heteroaryl)amino-4-quinolones as Potent Membrane-Disrupting Agents to Combat Antibiotic-Resistant Gram-Positive Bacteria” (J Med Chem, 2022).
